High-throughput results: PubChem BioAssay, several laboratories
Compounds with a hit are over-represented: about 0.9% of the library has one in this group of screens.
S1P3 antagonist – antagonists of human S1P3 receptor. Q99500. CHO S1P3 NFAT-BLA reporter, FRET fluorescence, antagonist mode. inhibition, % at 4.98 µM. 0.27% of 170,000 active. AID 485;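 active = inhibition above the plate cutoff, the mean inhibition of test wells on that plate plus 3 SD, cut at about 28% in these data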;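 note: cells challenged with S1P at its EC80 of 0.8 µM; blue over green emission ratio from cleaved BLA substrate after 4 h stimulation; 0% = S1P-stimulated wells and 100% = unstimulated DMSO-only wells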
Mdm2 ligase inh – blocks human Mdm2 ubiquitin ligase activity; AID 1230; 0.11% of 210,000 active; Q00987; signal enhancement, % at 5 µM; cell-based MDM2 ubiquitination luciferase reporter, 2 h; 0 = plate control, 100 = twice control, blank-subtracted;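 active = signal enhancement of 30% or more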;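 note: luminescence tracks abundance of the self-degrading MDM2-luciferase fusion protein; higher signal means inhibition of MDM2 E3 ligase activity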
Target sequence (Q00987 whole entry, looked up, the tested form may be a part): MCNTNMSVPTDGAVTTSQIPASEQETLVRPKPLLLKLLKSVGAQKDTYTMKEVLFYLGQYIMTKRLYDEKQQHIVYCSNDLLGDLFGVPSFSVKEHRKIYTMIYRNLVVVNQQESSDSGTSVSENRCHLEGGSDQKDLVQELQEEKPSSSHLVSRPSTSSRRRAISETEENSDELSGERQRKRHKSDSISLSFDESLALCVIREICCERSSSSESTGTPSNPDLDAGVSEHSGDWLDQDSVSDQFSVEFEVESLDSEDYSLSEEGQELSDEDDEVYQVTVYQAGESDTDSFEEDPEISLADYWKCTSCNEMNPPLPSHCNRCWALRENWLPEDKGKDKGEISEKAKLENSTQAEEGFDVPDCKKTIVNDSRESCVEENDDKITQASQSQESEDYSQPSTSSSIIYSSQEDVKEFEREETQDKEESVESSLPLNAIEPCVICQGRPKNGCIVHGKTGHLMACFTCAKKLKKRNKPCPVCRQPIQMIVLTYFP
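Material: Stable MDM2–luciferase fusion reporter cells | Amount: 2000 cells seeded into each well | Dosing: One concentration, 5 µM, with 0.2% DMSO | Incubation: 4 h cell settling then 2 h compound exposure, 37 °C | Measured by: Luciferase luminescence | Read-out basis: % enhancement relative to plate controls after blank subtraction | Benchmarks: Control and blank well means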
S1P4 agonist – human S1P4 receptor agonism. O95977. S1P4-expressing cell line, agonist reporter assay. activation, % at 4.98 µM. 0.35% of 220,000 active; in the data active = activation above about 11%;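 note: 0% = DMSO vehicle and 100% = reference agonist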
Biofilm kill mix – mixtures killing C. albicans biofilm; C. albicans biofilm persisters + clotrimazole, fluorescence viability; primary screen in compound mixtures of four per well; inhibition, % at 7.6 µM; 0.02% of 120,000 active;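 active = inhibition above 30.3% in the primary screen of four-compound pools, then above 30% when the compound was retested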;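 note: compounds exposed to preformed 24 h biofilms for 48 h; 0% = untreated biofilm control and 100% = clotrimazole plus chlorhexidine kill blank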
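Probe or stimulus – Clotrimazole 50 µg/mL co-treatment · System – C. albicans biofilms · Schedule – 24 h biofilm formation, then 48 h compound exposure, 37 °C · Evaluation – percent inhibition of biofilm viability · Technique – 2-h Alamar Blue fluorescence, 535/590 nm excitation/emission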
S1P4 antagonist – blocks the human S1P4 receptor | 0.26% of 220,000 active | AID 1510 | inhibition, % at 4.98 µM | O95977 | S1P4-expressing cells, antagonist mode, reporter read-out; in the data active = inhibition above about 29%;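 note: 0% = wells stimulated with agonist and 100% = vehicle wells without agonist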
An asterisk follows results filed as active; . = no result shown.

SMILES	S1P3 antagonist	Mdm2 ligase inh	S1P4 agonist	Biofilm kill mix	S1P4 antagonist
COc1ccc(-n2c(-c3ccc(Br)cc3)c[n+]3c2CCc2ccccc2-3)cc1	3.2	-13.8	-0.4	25.1	-7.8
CCOC(=O)N1CCN(S(=O)(=O)c2ccc(OCC(=O)OC)c(C)c2)CC1	-46.3	-14.2	0.6	.	-14.4
Cc1ccccc1CC1(CO)CCCN(C(=O)c2ccccc2Cl)C1 (centres undefined)	-20.9	-2.1	1.2	19.6	-10.0
Cc1cccc(NC2=C/C(=N/S(=O)(=O)c3cccs3)c3ccccc3C2=O)c1	-8.3	-1.8	5.9	17.8	-2.9
O=C1OCC2=C1C(c1ccc(F)cc1)c1cc3c(cc1N2)OCCO3 (centres undefined)	35.0*	-7.9	1.2	15.0	-2.4
CC(C)c1ccc(-n2c(-c3ccccc3)c[n+]3c2CCc2ccccc2-3)cc1	-2.5	-35.3	-1.5	34.7*	2.1
CCOC(=O)c1c(C)n(C)c2ccc(OC(=O)c3ccco3)cc12	.	-6.3	-0.7	.	-4.1
NS(=O)(=O)c1ccc(CCNC(=O)c2ccc3c(c2)OCCO3)cc1	-10.7	-12.6	1.1	13.3	2.9
Cc1c(-c2ccccc2)oc2c(C(=O)OCC(=O)Nc3ccc(F)cc3)cccc2c1=O	-1.2	-5.6	-0.6	7.7	-6.2
CC(C)c1onc(C(=O)N2CCOCC2)c1[N+](=O)[O-]	-3.7	.	-0.5	3.4	-6.7
COc1ccc(NC2=NC(=S)N(c3ccccc3C)C23CCCCC3)cc1	.	-17.2	-2.4	.	21.6
CCC1OC23CCCCC2C(C#N)(C(=N)O3)C1(C#N)C#N (centres undefined)	.	3.2	1.8	.	-6.3
CCOc1ccccc1NC1c2ccccc2C(=O)N1Cc1ccco1 (centres undefined)	1.4	-3.8	-0.2	.	-11.1
CCOC(=O)c1sc(=S)n(-c2ccccc2)c1N(C(C)=O)C(C)=O	-6.7	30.6*	0.1	19.0	-7.3
CCOC(=O)c1ccccc1NC(=O)Cn1c(-c2nonc2N)nc2ccccc21	56.5*	-1.6	-0.3	.	-11.4
COc1ccc(-c2cc(C(=O)N/N=C/c3ccc4c(c3)OCO4)c3ccccc3n2)c(OC)c1	.	-23.7	-0.5	.	-4.9
C=C1C(=O)O[C@@H]2C[C@@H](C)[C@@H]3C=CC(=O)[C@@]3(C)[C@@H](OC(C)=O)[C@H]12	.	35.1*	.	7.8	.
CC1=CC(=C(C#N)c2nc3ccccc3s2)C=C(C)N1Cc1ccco1	56.2*	-20.9	1.7	.	-10.0
Cc1ccccc1OCCCn1c(=O)sc2ccccc21	.	.	0.1	.	-1.2
O=C(O)CSCCc1ccccn1	56.4*	0.7	0.8	.	-14.4
Cc1ccc2c(c1)N(CC(=O)OC(CC(C)C)C(=O)NC1CCCC1)C(=O)CO2 (centres undefined)	89.5*	-10.8	-0.5	.	3.3
COc1ccc(S(=O)(=O)N2CCN(C)CC2)cc1C	56.0*	-11.0	-3.4	.	-14.9
O=C(CSc1nc2ncc(Cl)cc2[nH]1)c1ccc2c(c1)OCO2	-7.7	-2.3	-1.4	27.8	15.5
CCOC(=O)/C(C#N)=C/c1c(Oc2cccc(C)c2)nc2c(C)cccn2c1=O	-17.0	-10.2	0.0	15.0	-15.3
C=CCN(c1cccc(C(F)(F)F)c1)S(=O)(=O)c1cccc(C(=O)OCC(=O)NCCC)c1	8.2	115.9*	-0.5	18.9	-14.0
SMILES	S1P3 antagonist	Mdm2 ligase inh	S1P4 agonist	Biofilm kill mix	S1P4 antagonist
O=S(=O)(/C(=C/c1ccc(C(F)(F)F)cc1)c1nc2ccccc2[nH]1)c1ccccc1	8.0	10.3	-1.3	7.1	92.2*
CC1=C(C(=O)NC(C)CCc2ccccc2)C2(CCC(C)CC2)OC1=O (centres undefined)	-14.2	36.2*	-0.6	16.7	-7.9
Cc1c(NC(=O)Cn2cc([N+](=O)[O-])cn2)c(=O)n(-c2ccccc2)n1C	-31.2	-8.0	-0.3	-10.0	-38.2
COc1ccc(-c2cc(C(F)(F)F)nc(S(=O)(=O)CCCC(=O)Nc3cccnc3Cl)n2)cc1OC	-19.0	34.1*	-0.4	23.0	29.2*
COC(=O)c1ccc(COc2ccccc2/C=N/NS(=O)(=O)c2ccc(C)cc2)cc1	.	-2.9	0.8	.	-5.5
O=C(NCc1ccc(F)cc1)c1noc2c1CCCC2	-18.6	13.7	-4.3	.	-1.1
CCOC(=O)N1CCN(C(=O)C2CCCN(S(=O)(=O)c3cc(C)ccc3OC)C2)CC1 (centres undefined)	16.8	78.6*	-1.0	.	-3.5
COc1cccc2c1OC1(CCN(C(C)C)CC1)N1N=C(c3cccnc3)CC21 (centres undefined)	3.0	-1.3	-1.2	-35.1	-5.1
COc1ccc2c(N)c(C(=O)NN)[nH]c2c1	-4.3	-4.4	-0.7	13.1	-1.0
CC(C)OC(=O)n1c(=S)oc2ccccc21	.	-0.6	0.2	.	-4.5
CC(C)CC(=O)N1CCN(S(=O)(=O)c2ccc(Cl)cc2)CC1	-6.8	-1.4	1.1	21.9	-15.7
CC(C)(C)C1CCc2onc(C(=O)NCc3ccc(F)cc3)c2C1 (centres undefined)	63.7*	-1.8	0.6	.	3.9
CCCCOC(=O)c1[nH]c2c(c1C)C(=O)CC(c1cc(OC)c(OC)c(OC)c1)C2 (centres undefined)	52.5*	-28.1	2.3	.	-4.5
CCCCC(=O)/C=C/n1c(=S)oc2ccccc21	-11.0	68.5*	0.9	14.0	-13.9
COc1ccc(S(=O)(=O)NN(C)c2ncc(C(F)(F)F)cc2Cl)cc1	-12.9	35.9*	0.5	6.0	-26.8
CCc1ccccc1NC1c2ccccc2C(=O)N1Cc1ccco1 (centres undefined)	74.6*	-9.2	0.4	.	-26.5
CCOC(=O)c1nnn(-c2nonc2N)c1COc1cc(C)c(Cl)c(C)c1	57.7*	.	2.8	.	1.0
CC(C)NS(=O)(=O)c1ccc(Oc2ncc(C(F)(F)F)cc2Cl)cc1	.	-12.4	1.2	.	-9.2
COC(=O)c1cc(NC(=O)c2ccc(OC)cc2)c(=O)oc1C	-5.9	9.7	0.0	9.1	3.3
CCCc1cc(=O)[nH]c(Nc2ccc(Cl)cc2)n1	5.7	-11.9	1.0	13.8	5.1
COC(=O)CSC1=C(C#N)C(=O)NC(c2ccccc2)S1 (centres undefined)	.	39.6*	1.0	.	6.2
CCc1nnc(NC(=O)C2CCCCC2)s1	4.8	-11.5	1.3	.	-34.6
CC(C)C[C@H](NC(=O)c1nc[nH]c1C(=O)NCc1ccccc1)C(=O)OC(C)(C)C	-25.7	.	0.8	20.7	11.3
COCC(C)NC(=O)CCS(=O)(=O)c1nc(-c2ccc(OC)cc2)cc(C(F)(F)F)n1 (centres undefined)	-31.4	-10.9	-1.0	.	-4.6
CC(C)c1nnc(NC(=O)C2CCCCC2)s1	93.9*	-13.9	4.3	.	-27.2
O=C(Nc1ccccc1)C1=C(c2ccccc2)S(=O)(=O)CCS1(=O)=O	-3.3	12.9	1.9	-0.5	32.3*
CC(C)(C)c1nnc(NC(=O)c2cccnc2)s1	4.4	-5.0	-0.6	20.4	-6.9
COc1ccc(S(=O)(=O)N2CCN(c3ccc(C)cc3C)CC2)cc1OC	103.1*	-5.8	-1.2	.	0.5
CCOC(=O)C1=C(c2ccccc2)ON(C)C1c1ccccc1 (centres undefined)	-12.5	-3.4	-0.2	13.5	-17.2
